Data reported in the M2OR odorant receptor database.

Tests used:
Conditions in all cases: stereoisomer not certain
[1] = biological target: T1, UniProt A2ATE5
T1 sequence (whole entry): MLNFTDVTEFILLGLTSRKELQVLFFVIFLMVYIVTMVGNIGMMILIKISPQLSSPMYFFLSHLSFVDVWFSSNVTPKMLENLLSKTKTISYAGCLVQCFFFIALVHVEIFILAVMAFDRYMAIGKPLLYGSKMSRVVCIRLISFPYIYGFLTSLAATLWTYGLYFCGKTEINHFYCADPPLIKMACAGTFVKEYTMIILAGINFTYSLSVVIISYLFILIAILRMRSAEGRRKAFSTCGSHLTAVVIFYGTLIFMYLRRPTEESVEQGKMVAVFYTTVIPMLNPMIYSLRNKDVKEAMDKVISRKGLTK
How it was run: (§1)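 Values were gathered from published papers (main text and supplementary material), with extra details requested from the original authors when needed, and checked for typos and inconsistencies. Each receptor–molecule pair is called responsive (active) if the original authors judged the measured signal statistically different from baseline, and non-responsive (inactive) otherwise. Assay methods varied by source, often transient mammalian cell-line luciferase assays. Recorded details include cell line, G-protein, co-transfected protein and tags.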

[2] = biological target: T2, UniProt A2AVB0
T2 sequence (whole entry): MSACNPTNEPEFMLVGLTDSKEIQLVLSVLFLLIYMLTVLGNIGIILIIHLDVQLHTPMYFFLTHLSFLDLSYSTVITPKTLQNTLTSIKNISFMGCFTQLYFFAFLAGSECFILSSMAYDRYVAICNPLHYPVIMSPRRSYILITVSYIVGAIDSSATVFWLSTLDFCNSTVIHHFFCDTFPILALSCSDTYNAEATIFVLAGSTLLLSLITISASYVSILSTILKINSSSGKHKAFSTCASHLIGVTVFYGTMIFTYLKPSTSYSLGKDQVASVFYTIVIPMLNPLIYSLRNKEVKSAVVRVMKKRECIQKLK
How it was run: as §1

[3] = biological target: T3, UniProt E9PVX1
T3 sequence (whole entry): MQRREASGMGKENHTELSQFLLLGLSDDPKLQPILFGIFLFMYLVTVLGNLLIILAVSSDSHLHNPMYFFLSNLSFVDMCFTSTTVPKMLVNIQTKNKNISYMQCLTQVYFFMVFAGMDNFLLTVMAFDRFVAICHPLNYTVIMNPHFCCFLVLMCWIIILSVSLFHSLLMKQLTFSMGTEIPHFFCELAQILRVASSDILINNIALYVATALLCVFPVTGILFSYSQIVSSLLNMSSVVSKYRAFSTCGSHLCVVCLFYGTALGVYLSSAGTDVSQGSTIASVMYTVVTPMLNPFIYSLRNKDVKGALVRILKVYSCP
How it was run: as §1

[4] = biological target: T4, UniProt E9PZ66
T4 sequence (whole entry): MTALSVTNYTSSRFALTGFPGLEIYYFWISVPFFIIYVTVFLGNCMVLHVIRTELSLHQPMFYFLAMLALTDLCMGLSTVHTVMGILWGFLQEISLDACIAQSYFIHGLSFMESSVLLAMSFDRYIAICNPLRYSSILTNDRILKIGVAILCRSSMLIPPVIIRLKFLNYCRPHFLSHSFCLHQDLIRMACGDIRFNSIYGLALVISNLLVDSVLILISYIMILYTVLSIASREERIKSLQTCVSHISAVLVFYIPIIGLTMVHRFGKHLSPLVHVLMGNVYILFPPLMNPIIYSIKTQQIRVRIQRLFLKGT
How it was run: as §1

[5] = biological target: T5, UniProt E9Q4X7
T5 sequence (whole entry): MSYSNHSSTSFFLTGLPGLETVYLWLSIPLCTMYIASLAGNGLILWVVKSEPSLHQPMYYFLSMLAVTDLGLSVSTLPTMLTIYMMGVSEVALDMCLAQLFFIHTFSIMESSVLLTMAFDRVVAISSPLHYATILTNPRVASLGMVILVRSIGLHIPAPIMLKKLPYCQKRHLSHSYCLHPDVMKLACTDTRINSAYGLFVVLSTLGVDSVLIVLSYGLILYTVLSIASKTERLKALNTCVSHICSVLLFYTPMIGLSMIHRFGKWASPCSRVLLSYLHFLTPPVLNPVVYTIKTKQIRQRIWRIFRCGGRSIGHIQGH
How it was run: as §1

[6] = biological target: T6, UniProt E9Q546
T6 sequence (whole entry): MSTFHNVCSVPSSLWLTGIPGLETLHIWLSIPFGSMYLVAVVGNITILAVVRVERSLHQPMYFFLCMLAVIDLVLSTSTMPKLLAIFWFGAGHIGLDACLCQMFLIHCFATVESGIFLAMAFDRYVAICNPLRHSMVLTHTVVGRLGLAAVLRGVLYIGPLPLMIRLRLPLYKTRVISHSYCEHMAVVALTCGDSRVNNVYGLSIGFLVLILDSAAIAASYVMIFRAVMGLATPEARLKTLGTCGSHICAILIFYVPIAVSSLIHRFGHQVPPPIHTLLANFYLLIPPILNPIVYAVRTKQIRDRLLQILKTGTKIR
How it was run: as §1

[7] = biological target: T7, UniProt E9Q6Z7
T7 sequence (whole entry): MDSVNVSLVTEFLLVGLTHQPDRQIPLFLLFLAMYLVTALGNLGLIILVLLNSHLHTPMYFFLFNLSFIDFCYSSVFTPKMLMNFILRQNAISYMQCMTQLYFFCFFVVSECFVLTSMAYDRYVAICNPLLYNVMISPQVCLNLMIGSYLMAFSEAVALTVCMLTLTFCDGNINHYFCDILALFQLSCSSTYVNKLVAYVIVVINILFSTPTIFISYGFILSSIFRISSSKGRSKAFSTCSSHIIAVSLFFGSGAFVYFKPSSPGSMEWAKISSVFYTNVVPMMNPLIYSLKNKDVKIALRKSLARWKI
How it was run: as §1

[8] = biological target: T8, UniProt A2AVB5
T8 sequence (whole entry): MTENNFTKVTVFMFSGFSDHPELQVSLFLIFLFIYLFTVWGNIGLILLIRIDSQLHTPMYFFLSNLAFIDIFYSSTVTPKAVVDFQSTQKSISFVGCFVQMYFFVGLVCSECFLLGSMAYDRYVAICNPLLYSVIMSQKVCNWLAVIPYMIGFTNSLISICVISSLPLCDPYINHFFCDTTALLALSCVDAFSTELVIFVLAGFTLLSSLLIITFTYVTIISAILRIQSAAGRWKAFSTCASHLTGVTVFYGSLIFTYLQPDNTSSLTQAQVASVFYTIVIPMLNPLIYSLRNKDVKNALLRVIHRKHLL
How it was run: as §1

[9] = biological target: T9, UniProt B2RVX8
T9 sequence (whole entry): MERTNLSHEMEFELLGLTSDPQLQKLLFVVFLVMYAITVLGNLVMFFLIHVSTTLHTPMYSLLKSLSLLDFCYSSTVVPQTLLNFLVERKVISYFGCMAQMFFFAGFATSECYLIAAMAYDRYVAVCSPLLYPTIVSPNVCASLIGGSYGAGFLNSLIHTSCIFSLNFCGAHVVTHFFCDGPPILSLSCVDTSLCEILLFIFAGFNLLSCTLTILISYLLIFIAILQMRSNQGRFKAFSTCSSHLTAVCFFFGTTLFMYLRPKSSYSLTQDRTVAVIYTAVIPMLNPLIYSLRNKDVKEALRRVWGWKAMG
How it was run: as §1

[10] = biological target: T10, UniProt E9PX47
T10 sequence (whole entry): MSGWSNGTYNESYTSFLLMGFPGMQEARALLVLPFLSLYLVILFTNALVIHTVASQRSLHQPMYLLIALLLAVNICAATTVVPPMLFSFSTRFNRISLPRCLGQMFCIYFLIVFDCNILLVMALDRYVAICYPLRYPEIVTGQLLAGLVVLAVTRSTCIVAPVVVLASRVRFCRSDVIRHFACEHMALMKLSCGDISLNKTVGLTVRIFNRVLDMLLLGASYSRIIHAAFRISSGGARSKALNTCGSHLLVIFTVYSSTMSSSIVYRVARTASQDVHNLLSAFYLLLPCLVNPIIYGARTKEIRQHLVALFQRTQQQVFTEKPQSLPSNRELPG
How it was run: as §1

[11] = biological target: T11, UniProt K7N609
T11 sequence (whole entry): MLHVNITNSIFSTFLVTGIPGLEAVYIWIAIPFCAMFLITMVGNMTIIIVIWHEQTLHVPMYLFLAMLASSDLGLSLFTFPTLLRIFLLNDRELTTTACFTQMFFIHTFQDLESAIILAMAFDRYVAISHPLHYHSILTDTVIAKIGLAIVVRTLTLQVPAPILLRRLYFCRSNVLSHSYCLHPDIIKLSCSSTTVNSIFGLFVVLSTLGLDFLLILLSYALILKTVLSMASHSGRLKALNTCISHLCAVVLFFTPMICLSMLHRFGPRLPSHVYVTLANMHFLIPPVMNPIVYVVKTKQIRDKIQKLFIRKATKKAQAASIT
How it was run: as §1

[12] = biological target: T12, UniProt E9PXN3
T12 sequence (whole entry): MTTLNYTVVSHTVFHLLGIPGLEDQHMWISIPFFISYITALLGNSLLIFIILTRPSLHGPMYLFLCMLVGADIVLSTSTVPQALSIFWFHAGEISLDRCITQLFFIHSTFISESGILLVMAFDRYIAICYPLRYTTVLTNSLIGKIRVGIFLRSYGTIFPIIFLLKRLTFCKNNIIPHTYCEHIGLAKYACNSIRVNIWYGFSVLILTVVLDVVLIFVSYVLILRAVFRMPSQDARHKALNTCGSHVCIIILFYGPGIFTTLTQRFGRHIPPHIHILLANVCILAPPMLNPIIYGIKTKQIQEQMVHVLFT
How it was run: as §1

[13] = biological target: T13, UniProt E1BM68
T13 sequence (whole entry): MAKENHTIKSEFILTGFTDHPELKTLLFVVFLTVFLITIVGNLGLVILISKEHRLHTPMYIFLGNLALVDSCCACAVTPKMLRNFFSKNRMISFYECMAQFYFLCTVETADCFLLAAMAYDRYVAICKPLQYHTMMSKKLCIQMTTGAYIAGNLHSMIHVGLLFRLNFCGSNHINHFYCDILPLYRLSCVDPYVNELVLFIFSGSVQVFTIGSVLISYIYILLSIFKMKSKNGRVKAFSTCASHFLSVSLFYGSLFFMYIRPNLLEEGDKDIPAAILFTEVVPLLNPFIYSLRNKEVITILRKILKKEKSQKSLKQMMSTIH
How it was run: as §1

[14] = biological target: T14, UniProt E9QAT7
T14 sequence (whole entry): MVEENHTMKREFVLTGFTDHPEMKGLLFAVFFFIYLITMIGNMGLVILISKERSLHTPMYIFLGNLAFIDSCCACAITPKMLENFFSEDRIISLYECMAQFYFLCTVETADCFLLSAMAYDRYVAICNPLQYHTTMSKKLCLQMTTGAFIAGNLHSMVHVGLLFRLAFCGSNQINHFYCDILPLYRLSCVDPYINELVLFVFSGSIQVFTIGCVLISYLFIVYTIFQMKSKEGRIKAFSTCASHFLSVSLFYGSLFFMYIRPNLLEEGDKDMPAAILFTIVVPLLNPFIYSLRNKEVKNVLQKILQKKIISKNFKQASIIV
How it was run: as §1

Measured: odorant receptor agonist call

CCCCCCCCOC=O
inactive: [1] | [2] | [3] | [4] | [5] | [6] | [7]

CCCCCCC(=O)[O-].[H+]
inactive: [8] | [9] | [10] | [6] | [11]

CCC=CCCC=CC=O
inactive: [1] | [2] | [3] | [4] | [5] | [6] | [7]

CCCC(C)=O
inactive: [8] | [9] | [10] | [12] | [6] | [11]

C=Cc1cnccn1
inactive: [14]
active: [13]

C=CC(=C)CCC=C(C)CCC=C(C)C
inactive: [1] | [2] | [3] | [4] | [5] | [6] | [7]

O=C(O)CCCCCCCCC(=O)O
inactive: [1] | [2] | [3] | [4] | [5] | [6] | [7]

CC(=O)c1cnccn1
active: [13]
inactive: [14]

CCC=CCCCCC=O
inactive: [1] | [2] | [3] | [4] | [5] | [6] | [7]
